core dimer inh: inhibitors of HCV core protein dimerization, primary screen, biochemical, TR-FRET, high-throughput | TR-FRET GST/Flag-core106 dimerization, 1536-well | inhibition, % at 5 µM | actives 0.33% (n = 300,000) | AID 1899, 2009;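 active = inhibition above the mean of all tested compounds plus 3 SD, set per screening campaign, cut at about 45% in these data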
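Material: Tagged HCV core106 pair (GST and Flag) | Amount: GST-core106 13.5 nM, Flag-core106 17 nM | Medium: KF-containing HEPES buffer, pH 7.45, DTT, CHAPS, BSA | Reagent: Eu donor and XL665 acceptor anti-tag antibodies | Schedule: 4 h at 22.5 °C | Technique: Time-resolved FRET, ex 340 nm, em 617 and 671 nm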
APOBEC3G inh: APOBEC3G DNA deaminase inhibitors, primary screen, biochemical, fluorescence, single-stranded DNA substrate, uHTS. DNA dC->dU-editing enzyme APOBEC-3G (Homo sapiens), Q9HC16. recombinant A3G, ssDNA deamination FAM/TAMRA fluorescence. inhibition, % at 20 µM. actives 0.28% (n = 330,000). AID 493012, 2011;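 active = inhibition of at least 40% at 20 µM, with no more than 30% in the related APOBEC3A deaminase screen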;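 also: plate controls were DMSO wells with A3G for no effect and wells lacking A3G enzyme for full effect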
NS3 helicase inh: inhibitors of HCV NS3 helicase, primary screen, biochemical, Cy5 molecular beacon fluorescence; Hepatitis C virus NS3 helicase; NS3 helicase DNA unwinding; inhibition, % at 10.9 µM; actives 0.56% (n = 290,000);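 active = inhibition above the mean of all tested compounds plus 3 SD, set per campaign, cut at about 35% in these data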;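 also: 0% = DMSO wells and 100% = thioflavine S control wells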
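Compound dosing – single dose, 10.9 µM nominal final, DMSO 0.8% final · System – NS3 helicase fragment of HCV · Buffer or medium – MOPS pH 6.5, MgCl2, DTT, Tween20, BSA · Signal – Cy5 beacon fluorescence read at start and 1 h · Also added – annealed dual-labelled DNA beacon duplex, ATP-started · Schedule – 1 h at 25 °C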
PRMT1 FP inh: PRMT1 methyltransferase inhibitors, primary screen, biochemical, fluorescence polarization. inhibition, % at 2.79 µM. Protein arginine N-methyltransferase 1 (Homo sapiens), Q99873. AID 652257, 2013. actives 1.3% (n = 370,000). recombinant PRMT1, activity-based probe fluorescence polarization;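 active = inhibition above about 21% made by adding two undisclosed values, limit read from the data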
APOBEC3A inh: APOBEC3A ssDNA deaminase inhibitors, primary screen, selectivity assay for APOBEC3G inhibitor project, biochemical, FAM/TAMRA oligo cleavage fluorescence. AID 493011, 2011. recombinant A3A, FAM/TAMRA ssDNA deamination fluorescence. actives 0.41% (n = 330,000). inhibition, % at 20 µM. DNA dC->dU-editing enzyme APOBEC-3A (Homo sapiens), P31941;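 active = at least 40% inhibition at 20 µM here, with at most 30% in a related deaminase screen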;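 also: plate controls were A3A with DMSO for no effect and wells lacking A3A enzyme for full effect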
ABHD5 PLIN5 PPI: ABHD5-PLIN5 interaction inhibitors, primary screen, cell lysate, split luciferase complementation, luminescence | Split G. princeps luciferase complementation, 4 h | inhibition, % at 4 µM | actives 0.78% (n = 360,000) | AID 602281, 2012;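 active = inhibition above the mean inhibition across every tested compound plus 3 SD, cut at about 22% in these data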;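 also: 0% = DMSO only wells and the 100% control is not disclosed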
Target sequence (Q00G26 whole entry, looked up): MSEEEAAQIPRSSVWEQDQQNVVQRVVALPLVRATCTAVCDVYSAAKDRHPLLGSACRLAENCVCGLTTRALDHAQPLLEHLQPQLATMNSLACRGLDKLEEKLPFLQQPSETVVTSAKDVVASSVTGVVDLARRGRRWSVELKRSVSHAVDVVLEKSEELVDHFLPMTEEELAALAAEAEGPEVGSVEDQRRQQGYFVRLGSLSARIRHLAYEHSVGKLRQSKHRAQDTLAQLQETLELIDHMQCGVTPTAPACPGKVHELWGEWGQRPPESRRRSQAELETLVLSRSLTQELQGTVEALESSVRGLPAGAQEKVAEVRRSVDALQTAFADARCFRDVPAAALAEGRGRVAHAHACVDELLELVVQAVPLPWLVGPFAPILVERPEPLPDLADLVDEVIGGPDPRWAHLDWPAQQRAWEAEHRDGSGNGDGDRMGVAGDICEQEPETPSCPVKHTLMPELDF
Target sequence (Q8WTS1 whole entry, looked up): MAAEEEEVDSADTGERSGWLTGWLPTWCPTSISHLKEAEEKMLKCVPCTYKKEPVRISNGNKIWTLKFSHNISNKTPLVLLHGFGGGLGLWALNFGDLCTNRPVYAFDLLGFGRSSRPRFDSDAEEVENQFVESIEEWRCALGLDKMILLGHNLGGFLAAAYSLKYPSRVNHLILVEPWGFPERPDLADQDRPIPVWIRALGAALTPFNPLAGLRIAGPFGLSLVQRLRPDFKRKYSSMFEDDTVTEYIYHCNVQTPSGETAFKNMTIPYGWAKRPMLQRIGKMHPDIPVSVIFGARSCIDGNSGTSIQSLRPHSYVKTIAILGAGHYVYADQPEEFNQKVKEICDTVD
ABHD5-PLIN5 conf: ABHD5-PLIN5 interaction inhibitors, confirmation, biochemical, luminescence | shares compounds with ABHD5 PLIN5 PPI | inhibition, % at 4 µM | actives 67% (n = 2,200) | AID 651612, 2012; in the data active = inhibition above about 23%;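 also: 0% = DMSO vehicle wells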
HNF4 split-luc: HNF4 dimerization inhibitors, counter-screen for ABHD5-PLIN5 interaction inhibitor project, biochemical, split-luciferase complementation, luminescence | shares compounds with ABHD5 PLIN5 PPI | inhibition, % at 4 µM | actives 77% (n = 2,200) | AID 651674, 2012;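 active = mean inhibition across replicate wells exceeding the computed hit threshold, cut at about 13% in these data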;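 also: light from luciferase halves that rejoin when HNF4 fusion proteins dimerize; 0% = DMSO only wells and the 100% control is not given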
Starred values were filed as active, the others as inactive; . = no result given. Rows were chosen to be rich in hits. Some 2.9% of all compounds tested hit in one or more screens of this group.

SMILES	core dimer inh	APOBEC3G inh	NS3 helicase inh	PRMT1 FP inh	APOBEC3A inh	ABHD5 PLIN5 PPI	ABHD5-PLIN5 conf	HNF4 split-luc
CCOc1ccc(C(=O)CC(NCc2cccs2)C(=O)O)cc1 (centres undefined)	0.9	.	21.3	14.0	.	56.7*	90.7*	110.4*
CC1=C(C(=O)OCc2ccccc2)C(c2ccccc2OS(=O)(=O)c2ccc(C)cc2)NC(=O)N1CCCC(=O)O (centres undefined)	21.4	-13.6	.	-0.9	-2.8	.	.	.
FC(F)(F)c1ccc(Cl)c(-n2c(-c3ccco3)n[nH]c2=S)c1	.	7.0	4.8	3.4	-4.1	5.3	.	.
CCN(C(=O)CN1C(=O)NC2(CCCC2)C1=O)c1nc2c(C)cccc2s1	.	.	.	8.2	.	-0.3	.	.
O=C(O)CSC1CC(=O)N(c2ccc(Cl)cc2)C1=O (centres undefined)	4.7	1.0	5.0	12.7	1.3	9.8	.	.
O=c1c2ccccc2nc2ccc(NCc3ccco3)nn12	10.0	7.0	2.2	10.4	11.6	31.4*	72.4*	79.9*
N#C/C(=C/c1ccc(N2CCOCC2)o1)c1ccc(Cl)cc1	-5.8	.	26.6	15.7	.	60.5*	51.7*	106.4*
COc1ccccc1NC(=O)CC1C(=O)NCCN1C(=O)Nc1ccc(Cl)c(Cl)c1 (centres undefined)	-9.3	-2.1	-15.7	0.6	-3.6	23.6*	13.4	5.8
CCOC(=O)C1(C)CCN1C(=O)/C=C/c1ccccc1 (centres undefined)	.	.	.	-2.6	.	-4.5	.	.
O=C1CCN(C(=O)c2cccs2)c2ccccc21	8.6	-0.7	9.4	-1.3	-0.7	6.0	.	.
CC[C@@H](C)[C@@H]1CN([C@@H](C)CN2CCC[C@H]2CN2C(N)=NC[C@@H]2Cc2ccccc2)C(=N)N1CCCC1CCCC1	.	-1.3	.	1.5	2.3	28.8*	10.6	-1.1
C[C@@H]1CN(C(=O)OC(C)(C)C)CCN1c1ccc(N2CCN(Cc3ccccc3)[C@@H](C)C2)c(C#N)c1	.	.	.	3.2	.	.	.	.
CN(C)N=C1c2cc(S(=O)(=O)N3CCOCC3)ccc2-c2ccc(S(=O)(=O)N3CCOCC3)cc21	5.0	-4.9	-14.2	-0.3	2.4	-2.8	.	.
COC(=O)C1=C(C)N(C)C(=NCc2cc(OC)c(OC)c(OC)c2)NC1c1ccc(C(F)(F)F)cc1 (centres undefined)	.	.	.	-0.2	.	.	.	.
O=C(O)COc1ccccc1/C=C1\C(=O)Nc2ccc(Br)cc21	0.1	-3.8	7.7	0.3	-2.2	34.1*	41.6*	43.8*
O=C(NCC1CCCCC1)c1csc([C@@H]2C[C@H](O)[C@@H](CO)O2)n1	.	.	.	-7.2	.	-5.9	.	.
COc1ccc(S(=O)(=O)N2CCCCCC2)cc1NC(C)C(=O)Nc1ccc(NC(C)=O)cc1 (centres undefined)	.	.	.	1.5	.	47.4*	1.7	10.0
CCOc1ccc(/C=C2/SC(=S)N(C(C(=O)O)c3ccccc3)C2=O)cc1OCC (centres undefined)	.	.	19.9	-0.1	.	-0.7	.	.
CC(C)C[C@@H](CN1CCC[C@@H]1CN1C(=S)NC[C@@H]1Cc1ccc(O)cc1)N1C[C@H](Cc2ccc(O)cc2)N(CC2CCCCC2)C1=S	.	.	.	-1.5	.	14.2	.	.
CCc1nc2c(OCc3cccc(Cl)c3)cccn2c1N(C)C(=O)Nc1ccccc1OC	.	.	.	-0.1	.	8.4	.	.
O=[N+]([O-])c1ccc(N2CCc3ccccc3C2)cc1	-26.7	-4.8	27.7	1.0	6.7	30.8*	59.9*	58.5*
Cc1ccc(-c2cc(-c3ccccc3)nc(Cl)n2)cc1	2.1	-5.3	2.9	-1.2	-1.8	-2.9	.	.
Cc1ccc(-c2cc(C(F)F)nc(S(C)(=O)=O)n2)cc1	0.9	-5.9	-6.0	4.4	-2.4	24.6*	45.4*	51.3*
Cc1ccc(-n2nc3c(=O)n(CC(=O)NC4CCCCCC4)nc(C)c3c2C)cc1	8.0	-0.9	-1.6	-0.8	-3.0	-4.8	.	.
CC(C)N1C/C(=C/c2ccsc2)C(=O)/C(=C/c2ccsc2)C1	1.4	-4.4	8.0	0.2	-4.6	28.1*	85.1*	77.6*
SMILES	core dimer inh	APOBEC3G inh	NS3 helicase inh	PRMT1 FP inh	APOBEC3A inh	ABHD5 PLIN5 PPI	ABHD5-PLIN5 conf	HNF4 split-luc
Cc1cccc(C(=O)NCCCn2ccnc2)c1C	-4.6	-9.6	10.2	-6.8	-3.4	101.9*	3.4	2.2
CCOC(=O)COc1ccccc1/C=C1/NC(=O)NC1=O	-3.2	-4.7	1.1	0.0	1.0	-3.6	.	.
Cc1ccc(/C=C2\SC(=S)N(CC(=O)Nc3ncc(Cc4ccccc4Cl)s3)C2=O)cc1	31.7	-5.2	13.7	1.1	-6.3	.	.	.
CC1(C)Cc2c(sc3nc(SCC(=O)NCc4ccco4)n(-c4ccccc4)c(=O)c23)CS1	29.6	-5.4	25.3	3.2	3.7	29.6*	16.1	10.4
COc1cccc(/C=C/C(=O)c2ccc(C)c([N+](=O)[O-])c2)c1	4.2	-5.7	-7.9	4.2	0.1	55.5*	102.1*	105.4*
CC1(C(=O)Nc2cccc3cccnc23)CCN1Cc1ccc(-c2ccccc2)o1 (centres undefined)	.	.	.	18.6	.	61.0*	47.0*	72.8*
O=C(CC(Nc1ccc(F)cc1)C(=O)O)c1ccccc1 (centres undefined)	5.8	-2.1	16.6	17.7	-7.1	42.6*	38.0*	89.5*
COC(=O)[C@]12C=CCN1[C@@H](c1ccc(OC)c(OC)c1)c1c(c3ccccc3n1S(=O)(=O)c1ccc(C)cc1)C2	.	.	.	5.9	.	.	.	.
CCN1CCN(CCNC(=O)c2ccc3c(c2)N(Cc2ccc(F)cc2)C(=O)/C(=C/c2ccccc2)S3)CC1	-11.9	-0.2	-87.7	-4.9	2.8	23.6*	17.0	3.9
Cc1ccc(C)c(CC(=O)N2CCCCC2c2cc(C(=O)Nc3cccc(C#N)c3)no2)c1 (centres undefined)	.	.	.	-3.5	.	-4.3	.	.
COCc1cc(CNC(=O)C2CCC(=O)N(Cc3ccccc3OC)C2)[nH]n1 (centres undefined)	-5.8	-4.7	3.8	-2.6	-0.8	24.4*	-0.9	-1.9
CCS(=O)(=O)c1ncc(Cl)c(C(=O)Nc2ccc(S(=O)(=O)N(C)c3ccccc3)cc2)n1	2.4	2.6	-24.1	18.2	2.0	77.7*	92.0*	98.7*
CN1CCN(CCCNC(=O)c2ccc(/C=C3\Sc4ccccc4N(Cc4ccccc4F)C3=O)cc2)CC1	.	.	-71.5	1.0	.	32.7*	5.2	-6.2
NC(=O)C(C(=O)/C=C/c1ccc(Cl)cc1)=C1SCCS1	2.5	-3.0	-1.8	-3.8	-2.3	33.8*	56.4*	34.1*
Cc1ccc(-n2nc3c(N4CCC(C(=O)NCCc5ccco5)CC4)nnc(C)c3c2C)cc1	17.7	-1.4	-22.3	20.7	-1.4	30.2*	14.2	11.9
CC(O)CNCCCOc1ccc(Cl)cc1C(C)(C)C (centres undefined)	-2.2	-6.1	-38.2	0.7	-1.2	29.3*	10.9	5.9
